Assay [1] is described as follows: Antibacterial activity against Enterobacter cloacae NCTC 10005 strain. Type of assay: functional.
For another assay, the system named is Klebsiella aerogenes. Nature of the assay: Antibacterial activity against Klebsiella aerogenes WRL CN 345 strain. The conditions noted are these: Klebsiella aerogenes, WRL CN 375; read-out: MIC. The assay is classed as functional, WRL CN 375.
In assay [2] the test system is Staphylococcus aureus. Nature of the assay: Antibacterial activity against methicillin-resistant Staphylococcus aureus (MRSA) PHLS M1 strain. The assay is classed as functional. The method, boiled down:
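Read-out is the minimum inhibitory concentration, reported in µM. Amoxycillin is tested alongside as the reference antibiotic.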

Assay [3] concerns Mycolicibacterium fortuitum. The assay is described as follows: Antibacterial activity against Mycobacterium fortuitum NCTC 10394 strain. Type of assay: functional.
Another assay concerns Proteus vulgaris. The assay is described as follows: Antibacterial activity against Proteus vulgaris NCTC 4175 strain. Type of assay: functional.
In assay [4] the test system is Staphylococcus aureus. The assay is described as follows: Antibacterial activity against Staphylococcus aureus NCTC 6571 strain. Type of assay: functional.
The test system of assay [5] is Enterococcus faecalis. Nature of the assay: Antibacterial activity against Streptococcus faecalis NCTC 775 strain. The assay is classed as functional.
For assay [6], the system named is Aspergillus niger. The assay is described as follows: Antifungal activity against Aspergillus niger IMI17454 strain; na = not active. The assay is classed as functional.
In a further assay the test system is Aspergillus nidulans. Nature of the assay: Antifungal activity against Aspergillus nidulans CABI 0160037 strain. The assay is classed as functional.
A short description of assay [7]: Antifungal activity against Candida albicans NCPF 3179 strain; na = not active. Type of assay: functional.
The next assay concerns Escherichia coli. The assay is described as follows: Antibacterial activity against Escherichia coli NCTC 9001 strain. The assay is classed as functional, organism-based.
A further assay concerns Enterobacter cloacae. The assay is described as follows: Antibacterial activity against Enterobacter cloacae NCTC 10005 strain. Type of assay: functional, organism-based.
Assay [8] concerns Staphylococcus aureus. Nature of the assay: Antibacterial activity against MRSA PHLS M1 strain; na = not active. Type of assay: functional, organism-based.
The subject of assay [9] is Staphylococcus aureus. Nature of the assay: Antibacterial activity against Staphylococcus aureus NCTC 6571 strain; na = not active. Type of assay: functional, organism-based.
In assay [10] the test system is Enterococcus faecalis. Nature of the assay: Antibacterial activity against Streptococcus faecalis NCTC 775 strain; na = not active. The assay is classed as functional, organism-based.
Assay [11] has as its system Aspergillus niger. The assay is described as follows: Antifungal activity against Aspergillus niger IMI17454 strain. Type of assay: functional. To be noted: Aspergillus niger; read-out: MIC.
The next assay relates to Candida albicans. The assay is described as follows: Antifungal activity against Candida albicans NCPF 3179 strain. To be noted: Candida albicans; read-out: MIC. The assay is classed as functional.
Assay [12] in a line: Antibacterial activity against Proteus vulgaris NCTC 4175 strain; na = not active. The assay is classed as functional.

In brackets after ≈: the same amount, converted by molar mass. Activity calls are given as the source filed them. The calls are words filed in the database; no cut-off is given here. Some results are limits rather than exact numbers.

In general, MIC refers to the lowest concentration that inhibits growth of the organism. With `CC1(C)S[C@@H]2[C@H](NC(=O)[C@H](N)c3ccc(O)cc3)C(=O)N2[C@H]1C(=O)O` [AMOXICILLIN], the MIC in assay [1] came to 4 µM (≈ 1.46 µg/mL); with Klebsiella aerogenes, 8.1 µM (≈ 2.96 µg/mL); against Staphylococcus aureus [2] it was 16.1 µM (≈ 5.88 µg/mL); in assay [3], 16.1 µM (≈ 5.88 µg/mL); in the assay on Proteus vulgaris, 4 µM (≈ 1.46 µg/mL); in the assay on Staphylococcus aureus [4], 0.49 µM (≈ 0.179 µg/mL). In the assay with Enterococcus faecalis [5], this compound returned an MIC of 0.49 µM (≈ 0.179 µg/mL).
For `CC(=O)Nc1cc(C(=O)Nc2cc(C(=O)Nc3cc(C(=O)NCCCN4CCN(C)CC4)n(C)c3)n(CCC(C)C)c2)n(C)c1`, the MIC entry (with Aspergillus niger [6]; in assay [7]; with Escherichia coli; with Enterobacter cloacae; in the assay with Staphylococcus aureus [8]; in the assay on Staphylococcus aureus [9]) was “inactive” each time. The MIC entry in the assay with Enterococcus faecalis [10] is “inactive”. For the same compound, the MIC (with Aspergillus nidulans; in the assay on Klebsiella aerogenes; in assay [3]; in the assay on Proteus vulgaris) was 136 µM (≈ 84.6 µg/mL) in each case.
Turning to `CC(=O)Nc1cc(C(=O)Nc2cc(C(=O)Nc3cc(C(=O)NCCCN(C)C)n(C)c3)n(C)c2)n(C)c1`, the MIC in the assay on Aspergillus niger [11] was 160 µM (≈ 81.7 µg/mL); with Aspergillus nidulans, 160 µM (≈ 81.7 µg/mL); with Candida albicans it was 160 µM (≈ 81.7 µg/mL); in [1] it was 160 µM (≈ 81.7 µg/mL); in the assay on Klebsiella aerogenes it was 80 µM (≈ 40.8 µg/mL); against Staphylococcus aureus [2], 40 µM (≈ 20.4 µg/mL). The MIC (in assay [3]; in the assay with Proteus vulgaris; with Enterococcus faecalis [5]) was 160 µM (≈ 81.7 µg/mL) in each case. Also, the MIC entry with Escherichia coli and with Staphylococcus aureus [9] was “inactive” throughout.
Consider `Cc1sccc1C(=O)Nc1cc(C(=O)Nc2cc(C(=O)Nc3cc(C(=O)NCCCN(C)C)n(C)c3)n(C)c2)n(C)c1`, for which the minimum inhibitory concentration (MIC) with Aspergillus niger [11] was 141 µM (≈ 83.6 µg/mL); against Aspergillus nidulans, 70.8 µM (≈ 42 µg/mL); in the assay on Klebsiella aerogenes, 70.8 µM (≈ 42 µg/mL); in the assay with Staphylococcus aureus [2] it was 141 µM (≈ 83.6 µg/mL); in [3] it was 35.4 µM (≈ 21 µg/mL); in the assay on Enterococcus faecalis [5], 141 µM (≈ 83.6 µg/mL). Besides, the MIC result (in [7]; with Escherichia coli; in the assay on Enterobacter cloacae; in [12]; in the assay on Staphylococcus aureus [9]) was “inactive” throughout.
With `CN(C)CCCNC(=O)c1cc(NC(=O)c2cc(NC(=O)c3cc(NC(=O)/C=C/c4ccccc4)cn3C)cn2C)cn1C`, the minimal inhibitory concentration (MIC) was determined as 140 µM (≈ 83.8 µg/mL) with Aspergillus niger [11]; 70.2 µM (≈ 42 µg/mL) against Aspergillus nidulans; 35.1 µM (≈ 21 µg/mL) in the assay with Candida albicans; 70.2 µM (≈ 42 µg/mL) in [1]; 70.2 µM (≈ 42 µg/mL) in the assay with Klebsiella aerogenes; 140 µM (≈ 83.8 µg/mL) against Staphylococcus aureus [2]. Moreover, the minimal inhibitory concentration (MIC) in [3] was determined as 140 µM (≈ 83.8 µg/mL); with Proteus vulgaris, 70 µM (≈ 41.9 µg/mL); against Staphylococcus aureus [4], 8.8 µM (≈ 5.27 µg/mL); against Enterococcus faecalis [5] it was 8.8 µM (≈ 5.27 µg/mL). Also, the MIC entry in the assay with Escherichia coli is “inactive”.
On to `OC(Cn1cncn1)(Cn1cncn1)c1ccc(F)cc1F` [FLUCONAZOLE], for which the results for the minimal inhibitory concentration (MIC) (in the assay with Aspergillus niger [11]; with Aspergillus nidulans; in assay [7]) were greater than 300 µM, 90.8 µM (≈ 27.8 µg/mL) and 81.6 µM (≈ 25 µg/mL), respectively.
Take `CC(C)n1cc(NC(=O)c2cc(NCc3ccccc3)cn2C)cc1C(=O)Nc1cc(C(=O)NCCCN(C)C)n(C)c1`: the MIC in the assay on Aspergillus niger [11] worked out at 147 µM (≈ 86.3 µg/mL); in the assay with Aspergillus nidulans, 73.5 µM (≈ 43.1 µg/mL); in the assay with Candida albicans it was 147 µM (≈ 86.3 µg/mL); in the assay with Klebsiella aerogenes it was 147 µM (≈ 86.3 µg/mL); in assay [3] it was 73.5 µM (≈ 43.1 µg/mL); in the assay on Staphylococcus aureus [4] it was 147 µM (≈ 86.3 µg/mL). Also, in the assay with Enterococcus faecalis [5], 147 µM (≈ 86.3 µg/mL) was the least that counted as inhibitory (MIC). The MIC result (in the assay with Escherichia coli; with Enterobacter cloacae; in the assay with Staphylococcus aureus [8]; in assay [12]) was “inactive” throughout.
With `CCC(C)n1ncn(-c2ccc(N3CCN(c4ccc(OC[C@H]5CO[C@](Cn6cncn6)(c6ccc(Cl)cc6Cl)O5)cc4)CC3)cc2)c1=O` (stereo not given in full) [ITRACONAZOLE], the MIC was 17.7 µM (≈ 12.5 µg/mL) with Aspergillus niger [11], 35.4 µM (≈ 25 µg/mL) in the assay on Aspergillus nidulans and 35.4 µM (≈ 25 µg/mL) in assay [7].
Regarding `CC(C)CCn1cc(NC(=O)c2cc(NC(=O)c3cc([N+](=O)[O-])cn3C)cn2C)cc1C(=O)Nc1cc(C(=O)NCCCN(C)C)n(C)c1`, the minimum inhibitory concentration (MIC) is 15.8 µM (≈ 10.7 µg/mL) in the assay with Aspergillus niger [11]; 25.8 µM (≈ 17.5 µg/mL) in the assay on Aspergillus nidulans; 15.8 µM (≈ 10.7 µg/mL) in the assay on Candida albicans; 15.8 µM (≈ 10.7 µg/mL) in the assay with Klebsiella aerogenes; 126 µM (≈ 85.3 µg/mL) with Staphylococcus aureus [2]; 15.8 µM (≈ 10.7 µg/mL) in assay [3]. In addition, the minimum inhibitory concentration (MIC) with Proteus vulgaris was 126 µM (≈ 85.3 µg/mL); against Staphylococcus aureus [4], 31.6 µM (≈ 21.4 µg/mL); against Enterococcus faecalis [5], 15.8 µM (≈ 10.7 µg/mL). The MIC entry with Escherichia coli and in the assay with Enterobacter cloacae was “inactive” each time.
Compound `CN[C@@H]1[C@H](O[C@H]2[C@H](O[C@H]3[C@H](O)[C@@H](O)[C@H](N=C(N)N)[C@@H](O)[C@@H]3N=C(N)N)O[C@@H](C)[C@]2(O)C=O)O[C@@H](CO)[C@H](O)[C@H]1O` [STREPTOMYCIN] came in with an MIC against Staphylococcus aureus [4] of 10.8 µM (≈ 6.28 µg/mL).

(Values after ChEMBL document CHEMBL1137088, “Distamycin analogues with enhanced lipophilicity: synthesis and antimicrobial activity” (2004).)
